Laboratory results as given in ChEMBL document CHEMBL3596132, “Antiproliferative activity of O4-benzo[c]phenanthridine alkaloids against HCT-116 and HL-60 tumor cells” (Bioorg Med Chem Lett, 2015).

Experiments:
Type in all cases: functional, cell-based
HepG2 = assay: Cytotoxicity against human HepG2 cells
HL-60 = assay: Antiproliferative activity against human HL60 cells assessed as inhibition of cell viability after 48 hrs by WST-1 assay; conditions: HL-60, 48 h
In short: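 WST-1 assay. HL-60 cells were seeded at 1.0 × 10^4 per well in FBS-containing medium together with test agents and incubated 48 h. Absorbance read at 415 nm. Viability expressed as percent of untreated controls; IC50 reported.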

HCT-116 = assay: Antiproliferative activity against human HCT116 cells assessed as inhibition of cell viability after 48 hrs by MTT assay; conditions: HCT-116, 48 h
In short: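 HCT-116 cells seeded at 2.0 × 10^3 per well and allowed to attach for 24 h at 37 °C, 5% CO2. Agents were added in FBS-containing medium for 48 h. MTT (5 mg/mL in PBS stock) was then added for 4 h, formazan dissolved in DMSO, and absorbance read at 570 nm. Viability expressed as percent of untreated controls; IC50 reported.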

Row | Compound | IC50 (HL-60) | IC50 (HCT-116) | IC50 (HepG2)
1 | COc1ccc2c(c1OC)CN(C)c1c-2ccc2cc3c(cc12)OCO3 [DIHYDROCHELERYTHRINE] | > 10 µM | > 10 µM | –
2 | COc1cc2cnc3c4cc5c(cc4ccc3c2cc1OC)OCO5 | > 10 µM | > 10 µM | –
3 | COc1ccc2c(c1O)CN(C)c1c-2ccc2cc3c(cc12)OCO3 | 4.96 µM | 3.22 µM | –
4 | COc1cc2c(cc1OC)-c1ccc3cc4c(cc3c1N(C)C2)OCO4 | 4.51 µM | 6.61 µM | –
5 | COc1cc2cnc3c4cc5c(cc4ccc3c2cc1O)OCO5 | > 10 µM | > 10 µM | –
6 | COc1ccc2c(c[n+](C)c3c4cc5c(cc4ccc23)OCO5)c1O | 0.79 µM | 1.31 µM | –
7 | COc1ccc2c(c[n+](C)c3c4cc5c(cc4ccc23)OCO5)c1OC [CHELERYTHRINE CHLORIDE] | 2.99 µM | 2.13 µM | –
8 | COc1ccc2c(cnc3c4cc5c(cc4ccc23)OCO5)c1OC | > 10 µM | > 10 µM | –
9 | COc1cc2c(cc1O)-c1ccc3cc4c(cc3c1N(C)C2)OCO4 | > 10 µM | 7.28 µM | –
10 | COc1ccc2c(c1OC)-c1ccc3cc4c(cc3c1N(C)C2)OCO4 | > 10 µM | > 10 µM | –

The next lines start with results.

Row | IC50 (HL-60) | IC50 (HCT-116) | Compound | IC50 (HepG2)
11 | 3.41 µM | 4.42 µM | COc1cc2c[n+](C)c3c4cc5c(cc4ccc3c2cc1OC)OCO5 [NITIDINE CHLORIDE] | 3.52 µM
12 | > 10 µM | > 10 µM | COc1c(O)ccc2c[n+](C)c3c4cc5c(cc4ccc3c12)OCO5 | –
13 | > 10 µM | > 10 µM | COc1c(O)ccc2cnc3c4cc5c(cc4ccc3c12)OCO5 | –
14 | > 10 µM | > 10 µM | COc1c(O)ccc2c1-c1ccc3cc4c(cc3c1N(C)C2)OCO4 | –
15 | 7.82 µM | 3.23 µM | COc1ccc2c[n+](C)c3c4cc5c(cc4ccc3c2c1OC)OCO5 | –
16 | > 10 µM | > 10 µM | COc1ccc2c(cnc3c4cc5c(cc4ccc23)OCO5)c1O | –
17 | > 10 µM | > 10 µM | COc1cc2c(cc1O)c[n+](C)c1c3cc4c(cc3ccc21)OCO4 | –
18 | 3.28 µM | 3.35 µM | COc1cc2c[n+](C)c3c4cc5c(cc4ccc3c2cc1O)OCO5 | –
19 | > 10 µM | > 10 µM | COc1ccc2cnc3c4cc5c(cc4ccc3c2c1OC)OCO5 | –
20 | > 10 µM | > 10 µM | COc1cc2c(cnc3c4cc5c(cc4ccc23)OCO5)cc1O | –
